Data set [1] deals with HT-29. The data set is described as follows: Growth inhibition of combretastatin A-4 resistant human HT-29 cells after 24 hrs by MTT assay. The note with it: HT-29, 24 h. The class given is functional, cell-based. Put shortly:
(§1)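 Cells seeded at 5000/well (Ea.hy926 10,000/well) and exposed for 24 h to dilution series of 100 µM–5 pM, with DMSO as solvent control. MTT (0.5 mg/mL final) for 2 h. Formazan dissolved in SDS/acetic acid/DMSO and read at 570 nm against a 630 nm background. Viability taken relative to DMSO controls; IC50 from dose–response curves, mean of four independent experiments.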
A general note: Tetrazolium dyes change colour on reduction, which living cells bring about.

For data set [2], the system named is HT-29. Briefly: Growth inhibition of combretastatin A-4 resistant human HT-29 cells after 72 hrs by MTT assay. It counts as functional, cell-based. The settings on record: HT-29, 72 h. Put shortly: (§2)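 5000 cells/well exposed for 72 h to dilution series of 100 µM–5 pM, with DMSO as solvent control. MTT 0.5 mg/mL final for 2 h, absorbance at 570/630 nm. Percentage viable cells taken versus DMSO controls; IC50 from dose–response curves, mean of four independent experiments.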

Data set [3] is described as follows: Growth inhibition of human KB-V1/Vbl cells after 24 hrs by MTT assay. It counts as functional. Put shortly:
as §1

Data set [4] in a line: Growth inhibition of human MCF7/Topo cells after 24 hrs by MTT assay. It counts as functional, cell-based. Put shortly: as §1
Data set [5] is described as follows: Growth inhibition of human 518A2 cells after 24 hrs by MTT assay. The note with it: 518A2, 24 h. The class given is functional, cell-based. Put shortly: as §1
Data set [6] in a line: Growth inhibition of human 518A2 cells after 72 hrs by MTT assay. The settings on record: 518A2, 72 h. The class given is functional, cell-based. Put shortly:
as §2

Data set [7] is described as follows: Cell cycle arrest in human 518A2 cells assessed as accumulation at subG1 phase at 200 nM after 24 hrs by propidium iodide staining-based flow cytometry (reference value: 3.8%). It counts as functional.
The nature of data set [8]: Cell cycle arrest in human 518A2 cells assessed as G2/M index ratio at 200 nM after 24 hrs by propidium iodide staining-based flow cytometry relative to control. The class given is functional. On the technique in general: A flow cytometer gives signals particle by particle.
Data set [9] in a line: Cell cycle arrest in human 518A2 cells assessed as accumulation at S phase at 200 nM after 24 hrs by propidium iodide staining-based flow cytometry (reference value: 20.4%). The class given is functional.
A short description of data set [10]: Cell cycle arrest in human 518A2 cells assessed as apoptotic index ratio at 200 nM after 24 hrs by propidium iodide staining-based flow cytometry relative to control. It counts as functional.
A short description of data set [11]: Cell cycle arrest in human 518A2 cells assessed as accumulation at G1 phase at 200 nM after 24 hrs by propidium iodide staining-based flow cytometry (reference value: 49.5%). The class given is functional.
Data set [12] is described as follows: Cell cycle arrest in human 518A2 cells assessed as accumulation at G2/M phase at 200 nM after 24 hrs by propidium iodide staining-based flow cytometry (reference value: 26.3%). It counts as functional.
The nature of data set [13]: Growth inhibition of human MCF7/Topo cells after 72 hrs by MTT assay. It counts as functional, cell-based. Put shortly:
(§3)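 MTT assay: cells seeded at 5000/well (MCF-7/Topo) or 10,000/well (Ea.hy926), then given dilution series (100 µM–5 pM) or DMSO for 72 h. MTT was added at 0.5 mg/mL final for 2 h, formazan dissolved in SDS/acetic acid/DMSO, and absorbance read at 570 nm with 630 nm background. Viability was set relative to DMSO controls, and IC50 taken as the mean of at least three experiments ± S.D.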

Data set [14] can be described thus: Cytotoxicity against human EAhy926 cells assessed as cell viability at 100 nM after 16 hrs by MTT assay relative to control. The class given is cell-based, EA.hy 926. The note with it: read-out: Activity. Put shortly: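 Ea.hy926 cells (100,000/well) seeded on Matrigel-coated coverslips and left 12 h to form networks, then exposed to compound for 16 h. Viability was read by 2 h MTT (0.5 mg/mL) and absorbance of the formazan, expressed relative to DMSO controls.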

Data set [15] deals with EA.hy 926. The data set is described as follows: Antivascular activity in human EAhy926 cells assessed as change in cell morphology from stretched to rounded form at 100 nM after 16 hrs by matrigel based tube formation assay. It counts as functional. Put shortly: (§4)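 Ea.hy926 cells (100,000/well) were seeded on Matrigel-coated coverslips and allowed 12 h to form vessel-like networks. Test agent (CA-4 100 nM; indoles 250 nM) or DMSO was then added for 16 h, and networks were documented by light microscopy. Viability was checked by 2 h MTT (0.5 mg/mL) relative to DMSO controls.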

In data set [16] the test system is HT-29. The data set is described as follows: Cell cycle arrest in combretastatin A-4 resistant human HT-29 cells assessed as accumulation at G2 phase at 5 uM after 24 hrs by propidium iodide staining-based flow cytometry (reference value: 15.6 +/- 0.1%). It counts as functional. Put shortly: (§5)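 HT-29 cells (200,000/well) were treated 24 h with 100 nM indole, 5 μM CA-4 or DMSO. Cells were trypsinized, fixed in 4% formaldehyde (20 min, RT) and permeabilized in 90% ice-cold methanol (30 min). They were immunostained with anti-phospho-histone H3 (Ser10) (5 μg/mL, 37 °C, 1 h) plus an AlexaFluor-488 secondary, then stained with PI/RNase (30 min, 37 °C). Flow cytometry of 10,000 single cells assigned G1/S/G2/M.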

Data set [17] is filed under the species Sus scrofa. The data set is described as follows: Inhibition of porcine brain alpha/beta tubulin polymerization at 5 uM measured every 20 sec by microplate reader analysis.
Data set [18] deals with EA.hy 926. The data set is described as follows: Antivascular activity in human EAhy926 cells assessed as induction of retraction of cells to nodes at 100 nM after 16 hrs by light microscopic analysis. It counts as functional, cell-based. Put shortly: as §4
Data set [19] relates to HT-29. Briefly: Cell cycle arrest in combretastatin A-4 resistant human HT-29 cells assessed as accumulation at G1 phase at 5 uM after 24 hrs by propidium iodide staining-based flow cytometry (reference value: 68.1 +/- 0.3%). It counts as functional. Put shortly: as §5
The nature of data set [20]: Growth inhibition of p53 null human HCT116 cells after 72 hrs by MTT assay. The settings on record: HCT-116, 72 h. It counts as functional, cell-based. Put shortly:
(§6)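 HCT-116 cells, p53 wild-type or p53-/-, seeded at 5000/well and treated 72 h with dilution series (100 µM–5 pM) or DMSO. MTT 0.5 mg/mL for 2 h, absorbance at 570/630 nm. Viability relative to DMSO controls; IC50 from dose–response curves, mean of three independent experiments ± S.D.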

The test system of data set [21] is HT-29. Briefly: Cell cycle arrest in combretastatin A-4 resistant human HT-29 cells assessed as accumulation at S phase at 5 uM after 24 hrs by propidium iodide staining-based flow cytometry (reference value: 13.7 +/- 0.3%). It counts as functional. Put shortly:
as §5

Data set [22] concerns EA.hy 926. Briefly: Antivascular activity in human EAhy926 cells assessed as disruption of preformed blood vessel lke network at 100 nM after 16 hrs by matrigel based tube formation assay. The class given is functional, cell-based. Put shortly: as §4
Data set [23] can be described thus: Growth inhibition of human HCT116 cells expressing wild type p53 after 72 hrs by MTT assay. The class given is functional, cell-based. The note with it: HCT-116, 72 h. Put shortly: as §6
The nature of data set [24]: Growth inhibition of primary chicken fibroblasts after 48 hrs by MTT assay. The class given is cell-based. The settings on record: Gallus gallus, Fibroblast. Put shortly:
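Chicken heart fibroblasts explanted from 10-day-old embryos, seeded at 10,000/well; cardiomyocytes seeded at 20,000/well. Dilution series given for 48 h, DMSO as control. MTT 0.5 mg/mL for 2 h, absorbance at 570/630 nm. Viability versus DMSO controls; IC50 from dose–response curves, mean of three independent experiments.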

A short description of data set [25]: Growth inhibition of human EAhy926 cells after 72 hrs by MTT assay. The class given is cell-based. The settings on record: EA.hy 926, 72 h. Put shortly:
as §3

The nature of data set [26]: Cytotoxicity against fertilized white leghorn chicken embryos in CAM model assessed as lethality at 5 nmol after 24 hrs relative to control. The class given is organism-based, Gallus gallus. The note with it: in vivo. Put shortly: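 Day-5 fertilized eggs (37 °C, 50-60% humidity) windowed, with 6 mm silicon rings placed on CAM vessels and incubated a further 24 h. Compound diluted to 500 µM in PBS and pipetted inside the ring (10 µL = 5 nmol); DMSO control. Vessel changes documented by stereomicroscopy at 0, 12 and 24 h.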

In data set [27] the test system is HT-29. Briefly: Cell cycle arrest in combretastatin A-4 resistant human HT-29 cells assessed as mitotic cells at 5 uM after 24 hrs by propidium iodide/immunostaining method (reference value: 3.1 to 3.2%). It counts as functional. Put shortly: as §5

The structures appear in SMILES notation. Activity calls are given as the source filed them. No cut-off for these calls is given here. Bounds are passed on as bounds.

This is an account of results in ChEMBL document CHEMBL3822382 (Eur J Med Chem, 2016).

One may read the IC50 as the concentration that inhibits the measured activity by half. A higher IC50 goes with a need for much substance. One may read the mortality as the share of the test organisms that died.

In the case of `CCn1cc(Cl)c2cc(-c3c(-c4cc(I)c(OC)c(OC)c4)ncn3C)ccc21`, the IC50 in data set [1] is 482 nM; in [2], 178 nM; in [3] it was 83.2 nM; in data set [4], 81.2 nM; in [5] it was 211 nM; in data set [6] it was 168 nM.
On to `COc1cc(-c2ncn(C)c2-c2ccc3c(c2)c(Cl)c(Cl)n3C)cc(Br)c1OC`, for which the IC50 in data set [1] came out at 903 nM; in data set [2] it was 223 nM; in data set [3], 456 nM; in [4], 208 nM; in data set [5], 292 nM; in [6], 223 nM.
In the case of `CCn1cc(Cl)c2cc(-c3c(-c4cc(Br)c(OC)c(OC)c4)ncn3C)ccc21`, the Activity in [7] was 7.8%; in [9], 17.4%; in data set [11], 39.7%; in data set [12], 35.2%. Besides, the figures for the Ratio in data set [8] and in [10] were 1.7 and 5.1, respectively. The IC50 in data set [1] worked out at 246 nM; in [2], 116 nM; in data set [3] it was 48.4 nM; in data set [4], 91.3 nM; in data set [5], 216 nM; in data set [6] it was 82 nM.
`CCn1c(Cl)c(Cl)c2cc(-c3c(-c4cc(Br)c(OC)c(OC)c4)ncn3C)ccc21`: the IC50 is greater than 1000 nM in [1]; 793 nM in [2]; greater than 1000 nM in data set [3]; 489 nM in data set [4]; greater than 1000 nM in data set [5]; 767 nM in [6].
For the compound `CCn1cc(Cl)c2cc(-c3c(-c4cc(OC)c(OC)c(OC)c4)ncn3C)ccc21`, the IC50 was 75.8 nM in data set [1]; 43.4 nM in data set [2]; 33.2 nM in [3]; 30.2 nM in data set [4]; 739 nM in [5]; 33 nM in data set [6].
`COc1cc(-c2ncn(C)c2-c2ccc3c(c2)c(Cl)cn3C)cc(Cl)c1OC`: the IC50 in [1] came out at 33.7 nM; in data set [2], 31.4 nM; in data set [3], 37.9 nM; in [4], 26.9 nM; in data set [5] it was 174 nM; in data set [6], 32.4 nM.
Regarding `COc1ccc(/C=C\c2cc(OC)c(OC)c(OC)c2)cc1O` [COMBRETASTATIN A4], the IC50 in data set [13] is 154 nM; in data set [20], 3.4 nM; in data set [23], 2.6 nM; in data set [2], greater than 5000 nM; in data set [24], 5.48 µM; in data set [25], 11 nM. In addition, the viability at 16 h, 0.1 µM in [14] is greater than 90%. Further, the result in data set [15], in data set [18] and in data set [22] was Active. Also, the Activity in [16] was found to be 18.2%; in data set [19], 51.4%; in data set [21], 18.6%; in [27], 10.2%. For the same compound, in [17], the inhibition entry was “Active”. Further, the mortality at 24 h in data set [26] stood at 60%.
Regarding `COc1cc(-c2ncn(C)c2-c2ccc3c(c2)c(Cl)cn3C)cc(I)c1OC`, the IC50 in data set [1] is 35.1 nM; in [2], 39.7 nM; in [3], 49.8 nM; in data set [4], 53.3 nM; in data set [5], 56.7 nM; in data set [6] it was 35.7 nM.
